Laboratory results as given in ChEMBL document CHEMBL1140313, “Potent inhibitors of subgenomic hepatitis C virus RNA replication through optimization of indole-N-acetamide allosteric inhibitors of the viral NS5B polymerase” (J Med Chem, 2005).

Experiments:
[1] = biological target: T1, RNA-directed RNA polymerase (Hepacivirus hominis, UniProt O39930); experiment: Inhibitory activity against by hepatitis C virus NS5B polymerase
Summary of the method: (§1)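 Purified ΔC55 NS5B polymerase assayed with heterogenic template RNA. IC50 values come from a single experiment or are arithmetic means of multiple experiments, as footnoted; some were measured in duplicate.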

Huh-7 [2] = experiment: Effective concentration required to inhibit replication of subgenomic HCV RNA in HUH-7 cells; format: functional, cell-based; details: Homo sapiens
Summary of the method: (§2)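 Subgenomic HCV replicon in HUH-7 cells, run in medium with 10% fetal calf serum (a modification of Bartenschlager's method). EC50 was determined only for compounds giving >50% inhibition in an initial screen at a fixed 5 μM. Values are the arithmetic mean ± half-range or standard error of at least two independent determinations, or from a single experiment where noted.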

[3] = Plasma clearance in dog; format: ADME, organism-based, Canis lupus familiaris; details: read-out: Clp
Summary of the method: (§3)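 Sprague-Dawley rats and male beagle dogs, dosed as trifluoroacetate salts (mg/kg; n = 3, some n = 2). Rat vehicle: iv 20% DMSO/[…] with po PEG-400, or iv 20% DMSO/80% saline with po 50% PEG-400/50% H2O. Dog vehicle: iv 20% DMSO/40% PEG-400/40% H2O, po PEG-400. Plasma levels measured by HPLC–MS/MS; noncompartmental analysis; terminal half-life from iv.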

[4] = Plasma clearance in rat; format: ADME, organism-based; details: read-out: Clp; summary of the method: as §3
[5] = Plasma half life following 3 mg/kg iv administration in rat; format: ADME, organism-based; parameters: dose 3 mg/kg, route intravenous; summary of the method: as §3
[6] = Oral bioavailability in dog at a dose of 2 mg/kg; format: ADME, organism-based, Canis lupus familiaris; details: in vivo; summary of the method: as §3
[7] = Oral bioavailability in rat (dose 3 mg/kg); format: ADME, organism-based; details: in vivo; summary of the method: as §3
[8] = biological target: T2, pregnane X receptor (PXR, NR1I2) (Homo sapiens, UniProt O75469); experiment: Inhibition of pregnane X receptor mediated activation of alkaline phosphatase reporter gene at 10 uM; format: functional
T2 sequence (O75469 whole entry): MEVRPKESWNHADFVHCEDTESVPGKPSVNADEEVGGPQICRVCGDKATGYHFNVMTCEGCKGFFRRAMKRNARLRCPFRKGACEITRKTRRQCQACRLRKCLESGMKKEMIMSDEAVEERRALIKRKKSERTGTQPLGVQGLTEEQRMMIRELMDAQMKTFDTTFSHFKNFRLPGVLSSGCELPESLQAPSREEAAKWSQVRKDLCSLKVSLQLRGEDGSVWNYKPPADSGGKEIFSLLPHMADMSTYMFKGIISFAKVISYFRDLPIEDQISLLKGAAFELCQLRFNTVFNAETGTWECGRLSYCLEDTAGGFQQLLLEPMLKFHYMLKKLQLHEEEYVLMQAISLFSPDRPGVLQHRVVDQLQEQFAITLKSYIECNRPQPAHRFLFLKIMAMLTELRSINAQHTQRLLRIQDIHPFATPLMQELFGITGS
Summary of the method: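 HepG2 cells were cotransfected with a human PXR expression vector and a secreted alkaline phosphatase (SEAP) reporter driven by a synthetic PXR-responsive element. Cells were incubated 48 h with or without test compound, and SEAP activity was read with a commercial detection kit.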

[9] = Plasma half life following 0.5 mg/kg iv administration in dog
Huh-7 [10] = experiment: Effective concentration required to inhibit replication of subgenomic HCV RNA in HUH-7 cells in the presence of 10% fetal calf serum; format: functional, cell-based; details: Homo sapiens; summary of the method: as §2
[11] = biological target: T1, RNA-directed RNA polymerase; experiment: Inhibitory activity against hepatitis C virus NS5B polymerase enzyme; Range=6-9 nM; summary of the method: as §1
Huh-7 [12] = experiment: Effective concentration required to inhibit replication of subgenomic HCV RNA in HUH-7 cells in the presence of 50% normal human serum; format: functional, cell-based
Summary of the method: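 Subgenomic HCV replicon in HUH-7 cells run under high-serum conditions with 50% normal human serum in place of 10% fetal calf serum. EC50 values are the arithmetic mean ± half-range or standard error of at least two independent determinations.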

T1 sequence (O39930 whole entry): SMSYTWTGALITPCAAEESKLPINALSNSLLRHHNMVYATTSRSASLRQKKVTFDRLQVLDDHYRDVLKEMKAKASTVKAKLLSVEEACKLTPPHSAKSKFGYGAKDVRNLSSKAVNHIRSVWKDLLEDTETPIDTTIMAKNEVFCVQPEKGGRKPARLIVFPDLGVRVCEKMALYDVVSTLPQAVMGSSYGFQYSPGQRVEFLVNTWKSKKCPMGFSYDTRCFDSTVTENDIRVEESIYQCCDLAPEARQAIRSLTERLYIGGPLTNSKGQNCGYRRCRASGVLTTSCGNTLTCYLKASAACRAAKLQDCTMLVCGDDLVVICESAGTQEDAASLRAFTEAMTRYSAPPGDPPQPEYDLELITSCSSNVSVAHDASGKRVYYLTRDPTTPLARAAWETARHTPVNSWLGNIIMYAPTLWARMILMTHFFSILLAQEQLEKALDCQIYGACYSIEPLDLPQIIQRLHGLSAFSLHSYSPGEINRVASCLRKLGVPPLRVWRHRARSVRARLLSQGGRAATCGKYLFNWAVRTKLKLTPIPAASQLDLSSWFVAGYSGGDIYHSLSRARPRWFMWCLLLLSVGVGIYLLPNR

Row | IC50 [1] | EC50 (Huh-7 [2]) | EC50 (Huh-7 [10]) | Compound | further results
1 | – | > 5000 nM | – | CN(C)C(=O)CN(C)C(=O)Cn1c(-c2ccccc2)c(C2CCCC2)c2ccc(C(=O)O)cc21 | –
2 | – | > 5000 nM | – | O=C(O)c1ccc2c(C3CCCC3)c(-c3ccccc3)n(CC(=O)N3CCS(=O)(=O)CC3)c2c1 | –
3 | 18 nM | 300 nM | – | CN1CCCC(CN(C)C(=O)Cn2c(-c3ccccc3)c(C3CCCCC3)c3ccc(C(=O)O)cc32)C1 (stereo not given) | clearance [3]: 22 mL/min/kg; clearance [4]: 51 mL/min/kg; half-life [5]: 90 min; bioavailability [6]: 28%; bioavailability [7]: 1.9%; inhibition at 10 µM [8]: 10%; half-life [9]: 72 min
4 | – | > 5000 nM | – | CN1CCCC(CN(C)C(=O)Cn2c(-c3ccccc3)c(C3CCCCC3)c3cc(C(=O)O)ccc32)C1 (stereo not given) | –
5 | 18 nM | – | 600 nM | CN(C)C(=O)Cn1c(-c2cccc(CN3CCCC(F)(F)C3)c2)c(C2CCCCC2)c2ccc(C(=O)O)cc21 | –
6 | 244 nM | 5000 nM | – | CN(C)C1CCN(C(=O)Cn2c(-c3ccccc3)c(C3CCCCC3)c3cc(C(=O)O)ccc32)C1 (stereo not given) | –
7 | 43 nM | 1600 nM | – | O=C(O)c1ccc2c(C3CCCCC3)c(-c3ccccc3)n(CC(=O)N3CCS(=O)(=O)CC3)c2c1 | –
8 | 78 nM | 1500 nM | – | CN(C)C1CCN(C(=O)Cn2c(-c3ccccc3)c(C3CCCC3)c3ccc(C(=O)O)cc32)C1 (stereo not given) | –
9 | 62 nM | 1600 nM | – | CC(C)N(C)C(=O)Cn1c(-c2ccccc2)c(C2CCCCC2)c2ccc(C(=O)O)cc21 | –
10 | – | > 5000 nM | – | O=C(O)c1ccc2c(c1)c(C1CCCCC1)c(-c1ccccc1)n2CC(=O)N1CCS(=O)(=O)CC1 | –
11 | 134 nM | – | 6700 nM | CN(C)C(=O)Cn1c(-c2ccncc2)c(C2CCCCC2)c2ccc(C(=O)O)cc21 | –
12 | 47 nM | 400 nM | – | CN1CCCC(CN(C)C(=O)Cn2c(-c3ccccc3)c(C3CCCC3)c3ccc(C(=O)O)cc32)C1 (stereo not given) | –
13 | 63 nM | 1300 nM | – | O=C(Cn1c(-c2ccccc2)c(C2CCCCC2)c2ccc(C(=O)O)cc21)NCC1CC1 | –
14 | – | > 5000 nM | – | CN(C)C(=O)CN(C)C(=O)Cn1c(-c2ccccc2)c(C2CCCCC2)c2cc(C(=O)O)ccc21 | –
15 | – | > 5000 nM | – | O=C(Cn1c(-c2ccccc2)c(C2CCCC2)c2ccc(C(=O)O)cc21)NCC1CC1 | –

Continued, molecule first:

Row | Compound | IC50 [1] | EC50 (Huh-7 [2]) | EC50 (Huh-7 [10]) | further results
16 | CS(=O)(=O)N1CCN(C(=O)Cn2c(-c3ccc(Cl)cc3)c(C3CCCCC3)c3ccc(C(=O)O)cc32)CC1 | 7 nM | 500 nM | – | –
17 | O=C(O)c1ccc2c(C3CCCCC3)c(-c3ccc(Cl)cc3)n(CC(=O)N3CCS(=O)(=O)CC3)c2c1 | 11 nM | 900 nM | – | –
18 | CN(C)C1CCN(C(=O)Cn2c(-c3cccc(F)c3)c(C3CCCCC3)c3ccc(C(=O)O)cc32)CC1 | – | – | – | inhibition at 10 µM [8]: 10%
19 | CN(C)C1CCN(C(=O)Cn2c(C3=CCCCC3)c(C3CCCCC3)c3ccc(C(=O)O)cc32)CC1 | 18 nM | – | 400 nM | –
20 | CCc1c(C2CCCCC2)c2ccc(C(=O)O)cc2n1CC(=O)N1CCC(N(C)C)CC1 | 283 nM | – | – | –
21 | CN(C)Cc1ccc(-c2c(C3CCCCC3)c3ccc(C(=O)O)cc3n2CC(=O)N(C)C)cc1 | 920 nM | – | 17600 nM | –
22 | CCN(CC)CC1CN(C(=O)Cn2c(-c3ccc(OC)cc3)c(C3CCCCC3)c3ccc(C(=O)O)cc32)CCO1 (stereo not given) | – | – | 152 nM | IC50 [11]: 9 nM; EC50 (Huh-7 [12]): 376 nM
23 | O=C(O)c1ccc2c(C3CCCCC3)c(-c3ccoc3)n(CC(=O)N3CCC(N4CCC4)CC3)c2c1 | – | – | 199 nM | IC50 [11]: 9 nM; EC50 (Huh-7 [12]): 633 nM
24 | CN(C)C(=O)Cn1c(-c2ccoc2)c(C2CCCCC2)c2ccc(C(=O)O)cc21 | 31 nM | – | 800 nM | –
25 | COc1ccc(-c2c(C3CCCCC3)c3ccc(C(=O)O)cc3n2CC(=O)N2CCC(N(C)C)CC2)cc1 | – | – | 158 nM | IC50 [11]: 9 nM; EC50 (Huh-7 [12]): 677 nM
26 | C#Cc1c(C2CCCCC2)c2ccc(C(=O)O)cc2n1CC(=O)N1CCC(N(C)C)CC1 | 228 nM | – | – | –
27 | COc1ccc(-c2c(C3CCCCC3)c3ccc(C(=O)O)cc3n2CC(=O)N(C)C)cn1 | 69 nM | – | 1800 nM | –
